# core dimer inh: blocks dimerization of HCV core protein; TR-FRET GST/Flag-core106 dimerization, 1536-well; inhibition, % at 5 µM; actives 0.33% (n = 300,000);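 active = inhibition above the mean of all tested compounds plus 3 SD, set per screening campaign, cut at about 45% in these data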
#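 test system = GST/Flag-tagged HCV core106 proteins | probe or stimulus = Eu donor and XL665 acceptor anti-tag antibodies | times = compound-protein-antibody incubation 4 h at 22.5 °C | signal = TR-FRET, excitation 340 nm, emission 617 and 671 nm | measure = percent inhibition of core106 dimerization signal | controls = wells lacking GST-core106 and wells with excess unlabelled core106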
# APOBEC3A inh: human APOBEC3A DNA deaminase inhibition; inhibition, % at 20 µM; actives 0.41% (n = 330,000); P31941; recombinant A3A, FAM/TAMRA ssDNA deamination fluorescence; AID 493011;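 active = at least 40% inhibition at 20 µM here, with at most 30% in a related deaminase screen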;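 note: plate controls were A3A with DMSO for no effect and wells lacking A3A enzyme for full effect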
# Target sequence (P31941 whole entry, looked up): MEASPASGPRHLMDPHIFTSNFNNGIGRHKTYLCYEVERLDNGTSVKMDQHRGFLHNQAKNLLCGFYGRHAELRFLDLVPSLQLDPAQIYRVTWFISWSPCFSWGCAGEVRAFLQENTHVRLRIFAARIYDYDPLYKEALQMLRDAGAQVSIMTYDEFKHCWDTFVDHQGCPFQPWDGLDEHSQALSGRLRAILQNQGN
# A3G deaminase: APOBEC3G (human) deaminase inhibition. Q9HC16. recombinant A3G, ssDNA deamination FAM/TAMRA fluorescence. inhibition, % at 20 µM. actives 0.28% (n = 330,000);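 active = inhibition of at least 40% at 20 µM, with no more than 30% in the related APOBEC3A deaminase screen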;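 note: plate controls were DMSO wells with A3G for no effect and wells lacking A3G enzyme for full effect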
# NS3 helicase inh: HCV NS3 helicase inhibition; AID 1800; NS3 helicase DNA unwinding, Cy5 molecular beacon fluorescence; actives 0.56% (n = 290,000); inhibition, % at 10.9 µM;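 active = inhibition above the mean of all tested compounds plus 3 SD, set per campaign, cut at about 35% in these data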;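 note: 0% = DMSO wells and 100% = thioflavine S control wells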
#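 Control set: DMSO versus 110 µM thioflavine S; Material: NS3 helicase fragment of HCV; Measured by: Cy5 fluorescence at 0 and 60 min, beacon hairpin quenching; Read-out basis: percent inhibition from t60/t0 fluorescence ratio; Times: reaction time 60 min, 25 °C; Repeats: single replicate; Compound dosing: single dose, 10.9 µM nominal final, DMSO 0.8% final.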
# ABHD5-PLIN5 inh: inhibitors of human ABHD5-perilipin-5 interaction | AID 602281 | actives 0.78% (n = 360,000) | Split G. princeps luciferase complementation, luminescence, 4 h | inhibition, % at 4 µM;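 active = inhibition above the mean inhibition across every tested compound plus 3 SD, cut at about 22% in these data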;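 note: 0% = DMSO only wells and the 100% control is not disclosed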
# PRMT1 inh: blocks human protein arginine methyltransferase 1; recombinant PRMT1, activity-based probe fluorescence polarization; inhibition, % at 2.79 µM; actives 1.3% (n = 370,000);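 active = inhibition above about 21% made by adding two undisclosed values, limit read from the data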
# ABHD5-PLIN5 conf: confirmation of human ABHD5-PLIN5 interaction inhibitors; shares compounds with ABHD5-PLIN5 inh; AID 651612; actives 67% (n = 2,200); inhibition, % at 4 µM; biochemical ABHD5-PLIN5 interaction, luminescence; in the data active = inhibition above about 23%;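 note: 0% = DMSO vehicle wells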
# HNF4 counter: active in HNF4 split-luciferase counter-screen for ABHD5-PLIN5 inhibitors | shares compounds with ABHD5-PLIN5 inh | HNF4 dimerization, luminescence, biochemical | inhibition, % at 4 µM | actives 77% (n = 2,200);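 active = mean inhibition across replicate wells exceeding the computed hit threshold, cut at about 13% in these data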;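 note: light from luciferase halves that rejoin when HNF4 fusion proteins dimerize; 0% = DMSO only wells and the 100% control is not given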
# Target sequence (P41235 whole entry, looked up, the tested form may be a part): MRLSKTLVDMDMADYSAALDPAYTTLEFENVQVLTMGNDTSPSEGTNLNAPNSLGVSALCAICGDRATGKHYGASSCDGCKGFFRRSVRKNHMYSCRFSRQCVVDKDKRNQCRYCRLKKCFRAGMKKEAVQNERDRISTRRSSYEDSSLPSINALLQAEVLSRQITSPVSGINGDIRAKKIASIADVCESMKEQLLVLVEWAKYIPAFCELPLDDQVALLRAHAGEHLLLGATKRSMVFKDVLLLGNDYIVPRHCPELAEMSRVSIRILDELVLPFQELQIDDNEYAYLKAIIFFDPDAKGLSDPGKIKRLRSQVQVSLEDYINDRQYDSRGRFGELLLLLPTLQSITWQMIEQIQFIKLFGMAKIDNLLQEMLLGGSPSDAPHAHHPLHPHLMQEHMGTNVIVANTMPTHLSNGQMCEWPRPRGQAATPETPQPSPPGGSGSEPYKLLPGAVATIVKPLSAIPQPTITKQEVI
# Active calls of the source: *; . = no result given. Compounds with a hit are over-represented: about 2.9% of the library has one in this group of screens.
SMILES,core dimer inh,APOBEC3A inh,A3G deaminase,NS3 helicase inh,ABHD5-PLIN5 inh,PRMT1 inh,ABHD5-PLIN5 conf,HNF4 counter
O=S(=O)(c1ccc(F)cc1)N1CCN(Cc2cc3c(cc2Br)OCCO3)CC1,.,7.6,-11.7,.,-12.7,-3.9,.,.
Cc1ccc(Oc2c(C(N)=O)cc([N+](=O)[O-])cc2[N+](=O)[O-])cc1,-1.2,14.6,0.8,-15.3,63.1*,6.2,94.7*,74.1*
COc1ccc(-c2sc3ccccc3c2-c2ccc(OCCN(C)C)cc2)cc1,.,-4.0,-10.8,.,39.7*,-3.8,21.0,8.0
Cn1c(=O)c2[nH]c(N=NNc3ccccc3F)nc2n(C)c1=O,-12.4,-0.3,22.2,4.9,23.9*,0.2,9.1,13.6*
COc1ccc(C2=CC(=O)N(Nc3ccccc3)C2=O)cc1,8.6,-5.4,-8.0,-5.5,88.4*,7.8,85.7*,87.9*
O=C1CCCCC1C(O)(C(=O)c1ccccc1)c1ccccc1 (centres undefined),.,.,.,.,-5.1,2.3,.,.
CSc1ccc(Cn2c(C)c(C(=O)NCc3ccc4c(c3)OCO4)sc2=O)cc1,.,.,.,.,-2.5,0.7,.,.
O=C(C[C@@H]1C/C=C\CCCC(=O)OC[C@@H]2CCCN2C1=O)N[C@@H](CO)Cc1ccccc1,.,-6.1,-8.8,.,-2.1,-2.6,.,.
Cc1ccc(-c2csc3ncn(-n4c(C)ccc4C)c(=O)c23)o1,32.9,2.7,36.7,20.0,27.0*,24.5*,6.3,32.8*
CCCCNC(=O)Nc1ccc2c(c1)N(C)C(=O)c1ccccc1S2,0.1,-8.0,-8.7,-9.4,49.9*,0.1,68.1*,4.1
CCOC(=O)c1cc2c(=O)n3cccc(C)c3nc2n(Cc2ccco2)c1=NC(=O)c1cccnc1,.,.,.,11.5,24.4*,18.9,46.5*,57.8*
CC(C)(C)NC(=O)C(c1ccnc2ccccc12)n1c(=O)c(-c2ccco2)nc2ccccc21 (centres undefined),.,.,.,.,57.5*,11.4,41.6*,7.4
O=C1C2C(c3ccccc3)C=CC(c3ccccc3)C2C(=O)N1c1ccncc1 (centres undefined),10.0,3.8,5.1,9.7,0.6,-1.1,.,.
COc1ccccc1C1NC(=O)NC(C)=C1C(=O)OC1CCC(C)CC1 (centres undefined),-1.5,-5.7,-4.6,-14.4,-2.7,1.6,.,.
CN1CCC(N(C)S(=O)(=O)c2ccc(NC(=O)COc3ccc(Cl)cc3)cc2)CC1,.,2.6,1.5,.,2.1,-2.3,.,.
COC(=O)c1ccc(Cn2cc(/C=C\[N+](=O)[O-])c3ccccc32)o1,1.4,-4.2,-2.7,6.0,42.6*,0.4,88.0*,46.2*
CCN1CCN(Cc2c(O)ccc3c2O/C(=C\c2ccccc2)C3=O)CC1,11.9,0.7,-6.0,6.8,4.6,13.5,.,.
O=C(c1nnsc1S(=O)(=O)c1ccc(Cl)cc1)N1CCOCC1,.,3.0,-5.9,-9.9,50.8*,7.3,72.7*,70.8*
COc1cccc(C(=O)NN2CC(O)=C(c3nc(C)cs3)C2=N)c1,-5.9,3.7,0.7,-3.9,-2.3,-3.0,.,.
Cc1ccc(-c2cc(C(=O)Nc3cc(C)on3)c3ccccc3n2)cc1,-4.7,-0.1,-9.3,14.8,3.6,-2.6,.,.
O=Cc1ccc(-c2cccc(C(=O)O)c2)o1,-1.5,11.5,-1.2,0.1,-2.1,6.7,.,.
C=C[C@@H]1c2cc(C)ccc2N(S(=O)(=O)c2ccc(C)cc2)[C@H](c2ccccc2C(F)(F)F)C1(C#N)C#N,.,-3.2,-12.3,.,0.8,-0.8,.,.
O=C1N/C(=C/c2ccc(N3CCOCC3)o2)C(=O)N1c1ccccc1,-29.3,.,.,-9.2,80.3*,46.2*,62.8*,99.1*
CN1C(=O)/C(=C\C(=O)c2cccs2)c2ccccc21,.,0.7,-4.9,1.0,65.2*,15.7,67.0*,86.8*
CN(C)c1ccc(-n2cccc2/C=C/[N+](=O)[O-])cc1,13.9,1.2,-4.2,2.2,52.3*,3.0,81.6*,71.4*
SMILES,core dimer inh,APOBEC3A inh,A3G deaminase,NS3 helicase inh,ABHD5-PLIN5 inh,PRMT1 inh,ABHD5-PLIN5 conf,HNF4 counter
CCN1C[C@@H]2[C@@H]3C(=O)N(C)C(=O)[C@@H]3[C@](CC)(C1=O)N2C(=O)c1ccc(C)cc1,.,.,.,.,0.9,0.8,.,.
N#Cc1ccc(/C=C/C(=O)c2ccco2)cc1,3.3,2.7,-0.2,-0.3,63.0*,2.5,93.5*,94.8*
CN(C)CCCN(C(=O)CCc1ccccc1)c1nc2ccc(Br)cc2s1,-10.3,-8.8,3.5,-89.5,39.0*,6.2,26.5*,5.2
CCN(CC)CCc1nc(-c2ccccc2)no1,-1.0,-5.3,-9.6,.,55.8*,-3.2,84.4*,43.0*
COC(=O)[C@]12C[C@H](CC(=O)NCc3ccc(C)o3)C(=O)N(Cc3ccc4c(c3)OCO4)C1=C[C@H](COCc1ccccc1)O[C@@H]2C,.,.,.,.,.,-2.0,.,.
O=C(NCc1ccco1)c1nn2c(C(F)(F)F)cc(-c3cccs3)nc2c1Br,53.8*,0.4,-0.1,15.8,25.8*,13.3,33.6*,61.9*
CCN(Cc1cc(OC)c(OC)c(OC)c1)S(=O)(=O)c1ccccc1Br,.,.,.,.,.,0.2,.,.
COc1ccc(C2NCCc3c2[nH]c2ccccc32)cc1CN1CCc2cc(OC)c(OC)cc2C1C (centres undefined),.,.,.,-64.2,15.7,.,.,.
COc1ccc(-c2c(-c3ccsc3)oc3c2C(O)CCC3)cn1 (centres undefined),.,.,.,.,-2.5,3.8,.,.
COc1cc(C(=O)NCC(=O)NNC(=O)CN(C)S(=O)(=O)c2ccc(Cl)cc2)cc(OC)c1OC,.,-3.9,-6.3,.,2.0,-9.0,.,.
CN1C/C(=C/c2cccnc2)C(=O)/C(=C/c2cccnc2)C1,2.1,.,.,-6.2,65.9*,-1.7,99.8*,91.6*
C=CCC(Nc1ccccc1)C12C=CC(O1)C(C(=O)OC)=C2C(=O)OC (centres undefined),1.6,-4.3,-7.2,3.3,26.2*,0.3,85.6*,89.5*
COC(=O)c1ccc(CSc2ccccc2NC(=S)Nc2cccc(SC)c2)o1,.,.,.,.,-13.7,1.5,.,.
O=[N+]([O-])c1ccc(N=Nc2ncc[nH]2)cc1,.,-1.6,-8.7,-4.5,29.9*,-1.8,57.5*,52.1*

# Assay outcomes (PubChem)
